Compound activity as filed in PubChem.
The list is not random: actives were taken first. Their share in the collection is about 2.4%.
MC4R barr agon: agonists of human melanocortin 4 receptor (MC4R) beta-arrestin; P32245; activation, % at 8.9 µM; AID 540308; U2OS MC4R beta-arrestin complementation, luminescence; percent of melanotan II response, DMSO zero; hit rate 0.98% among 360,000;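 active = activation above a per-plate cutoff, the mean activation of sample wells on that plate plus 3 SD, cut at about 8% in these data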
OPRM1-OPRD1 ag: OPRM1-OPRD1 heterodimerization agonism; P35372+P41143; hit rate 0.3% among 340,000; AID 504326; cells, luminescence; activation, % at 9.3 µM; in the data active = activation above about 18%
HTR5A inv ag: counter-screen for OPRM1-OPRD1 inverse agonists: human HTR5A inverse agonism; inhibition, % at 9.3 µM; HTR5A cell line, luminescence; hit rate 0.083% among 340,000; in the data active = inhibition mostly above about 23%, no sharp cut-off; inactive = mostly below about 18%
Target sequence (P47898 whole entry, looked up): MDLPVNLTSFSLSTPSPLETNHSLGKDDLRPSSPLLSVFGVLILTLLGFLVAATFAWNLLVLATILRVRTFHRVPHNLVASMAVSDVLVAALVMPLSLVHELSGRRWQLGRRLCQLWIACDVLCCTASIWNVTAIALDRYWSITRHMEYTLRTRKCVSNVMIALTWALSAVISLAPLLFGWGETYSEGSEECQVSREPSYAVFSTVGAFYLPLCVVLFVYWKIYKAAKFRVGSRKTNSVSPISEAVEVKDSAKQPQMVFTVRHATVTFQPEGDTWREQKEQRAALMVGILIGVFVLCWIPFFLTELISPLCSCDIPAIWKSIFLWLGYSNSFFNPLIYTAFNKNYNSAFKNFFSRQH
HTR5A ag: activates human HTR5A in OPRM1-OPRD1 agonist counter-screen. HTR5A agonist assay, luminescence, cell-based. activation, % at 9.3 µM. hit rate 0.61% among 340,000. AID 504692; in the data active = activation mostly above about 9.5%, no sharp cut-off; inactive = mostly below about 7.6%
MC4R antag cAMP: antagonists of human melanocortin 4 receptor (MC4R) | hit rate 0.48% among 360,000 | P32245 | MC4R-expressing cells, MTII-stimulated cAMP, LANCE TR-FRET | inhibition, % at 6.5 µM;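 active = inhibition above its plate's cutoff, the mean of tested wells on that plate plus 3 SD, cut at about 29% in these data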
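system = U2OS cells with stable human MC4R expression | also added = Melanotan II challenge after compound preincubation | dosing = one concentration, 6.5 µM nominal | incubation = compound 30 min, challenge 1 h, detection 1 h | measured by = TR-FRET with Eu-cAMP and labeled anti-cAMP, 671 nm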
OPRM1-OPRD1 inv: mu-delta opioid heterodimer inverse agonism. inhibition, % at 9.3 µM. hit rate 0.21% among 340,000. cell-based MOR-DOR heterodimer luminescence. P35372+P41143; in the data active = inhibition above about 22%, passing the limit was not always enough
A number is an active result; n = inactive; x = no result shown.

SMILES	MC4R barr agon	OPRM1-OPRD1 ag	HTR5A inv ag	HTR5A ag	MC4R antag cAMP	OPRM1-OPRD1 inv
Cc1cc(Cl)ccc1OCC(=O)N(Cc1cccs1)C1CCS(=O)(=O)C1 (stereo not drawn)	n	n	n	n	n	n
Cc1cccc(-n2c(CCc3ccccc3)nnc2SCC(=O)c2ccccc2)c1	8.3	n	n	n	n	n
CSc1snnc1-c1ccccc1	n	n	n	n	n	n
O=C(Nc1ccccc1F)c1ccc(Br)o1	n	n	n	13	n	n
COc1ccc(NC(=O)Cn2c(=O)n(-c3ccc(CC(=O)NCc4ccco4)cc3)c(=O)c3ccccc32)cc1	n	n	n	n	n	n
COc1ccc(OC)c(N=c2oc3c(OC)cccc3cc2C(=O)NCc2ccco2)c1	n	n	n	n	n	n
O=C1C=CC(=O)N1c1ccc2c(c1)Cc1cc(F)ccc1-2	n	n	n	n	32	n
Cc1[nH]c(C)c(S(=O)(=O)NCCc2ccc(S(N)(=O)=O)cc2)c1C(=O)N1CCCC1	n	n	n	n	n	n
Cc1ccc(N2C(=O)C3CC(c4ccccc4)=C4C5C=CC(C6C(=O)N(c7ccc(C)cc7)C(=O)C56)C4C3C2=O)cc1 (stereo not drawn)	8.6	n	n	n	n	n
CCCCn1c(N)c(N(CC(C)C)C(=O)CCNC(=O)c2ccc(Br)cc2)c(=O)[nH]c1=O	n	n	n	n	n	n
Cn1ncc2c(O/N=C(\N)c3ccc(C(C)(C)C)cc3)ncnc21	36	182	n	68	n	n
Cc1ccc(S(=O)(=O)N/N=C/c2ccccc2F)cc1[N+](=O)[O-]	n	n	n	12	n	n
O=C(O)CC(NC(=O)COc1ccc(Cl)cc1Cl)C(=O)O (stereo not drawn)	n	n	n	n	n	n
N/C(=N\OC(=O)c1ccc(Cl)cc1)c1cccnc1	n	n	n	14	n	n
CC1(C)CC(=O)C=C(c2ccc(COC(=O)Cc3ccccc3)cc2)C1=O	n	x	x	x	n	x
S=c1nc(Cc2ccc(Cl)cc2)[nH]c2ccccc12	8.9	x	x	x	n	x
COC(=O)c1ccc(COC(=O)CNC(=O)c2ccc(OC)cc2)cc1	n	n	n	n	n	n
Cc1nc2ccc(C(=O)NCCc3c[nH]c4ccccc34)cn2c1N(C)C(=O)CCc1ccccc1	n	x	x	x	n	x
CN(C(=O)COC(=O)CSc1ccc(C(N)=O)cc1[N+](=O)[O-])C1CCCCC1	n	n	n	n	n	n
O=C(NCc1ccc(N2CCCC2=O)cc1)c1cc(COc2c(F)cccc2F)on1	n	n	n	n	n	n
O=C(O)COc1ccccc1/C=N/NC(=O)C(O)c1ccccc1 (stereo not drawn)	n	n	n	n	n	n
COc1ccc2ccccc2c1-c1sc(Nc2ccccc2)n[n+]1-c1ccc(F)cc1	11.9	n	n	n	n	n
COc1cc(N=Nc2ccc(C)cc2S(N)(=O)=O)c(C)cc1N	n	n	n	9.8	n	n
Fc1ccc(N=c2ssnc2Cl)c(F)c1	n	n	n	n	29	n
O=C(CN1C(=O)NC2(CCCC2)C1=O)N1CCN(S(=O)(=O)c2ccccc2[N+](=O)[O-])CC1	n	n	n	9.5	n	n
SMILES	MC4R barr agon	OPRM1-OPRD1 ag	HTR5A inv ag	HTR5A ag	MC4R antag cAMP	OPRM1-OPRD1 inv
O=C1NC2(CCCCC2)C(=O)N1CC(=O)N1CCc2ccccc21	n	n	n	11	n	n
O=C(c1ccc(F)cc1)C1CCN(C(=S)NCC2CCCO2)CC1 (stereo not drawn)	n	n	n	n	n	n
FC(F)(F)c1ccc(N2CCN(Cc3ccc4c(c3)OCO4)CC2)nc1	9.2	n	n	n	n	n
COc1cc(O)c(CCC(=O)c2ccc(OC)c(OC)c2)c(OC)c1	n	n	n	n	n	n
O=C(CSc1nc2c([nH]c3ccccc32)c(=O)n1-c1ccccc1F)NCC1CCCO1 (stereo not drawn)	n	n	59.8	n	n	62.9
CCSc1nnc2c(n1)OC1(CCCC1)Nc1ccccc1-2	n	n	n	n	n	n
CCOC(=O)C1=C(COC(=O)C2(C)CC2(Cl)Cl)NC(=O)NC1c1ccccc1 (stereo not drawn)	n	n	n	n	n	n
COc1ccc(Oc2nccc(-c3ccccc3)c2C#N)cc1	n	n	n	11.4	n	n
CC(/C=N/NC(=O)c1cc(-c2ccc(C)o2)[nH]n1)=C\c1ccccc1	9.2	n	n	n	n	n
CCOC(=O)Nc1ccc(OC(=O)Oc2ccc(NC(=O)OCC)cc2)cc1	9.5	n	n	n	n	n
